Test results as given in ChEMBL document CHEMBL1129797, “Dual metalloprotease inhibitors. 6. Incorporation of bicyclic and substituted monocyclic azepinones as dipeptide surrogates in angiotensin-converting enzyme/neutral endopeptidase inhibitors” (J Med Chem, 1996).

Key:
[1] = target: T1, Angiotensin-converting enzyme (Oryctolagus cuniculus, UniProt P12822); assay: In vitro inhibition of Angiotensin I converting enzyme isolated from rabbit lung extract.; type: tissue-based
T1 sequence (P12822 whole entry): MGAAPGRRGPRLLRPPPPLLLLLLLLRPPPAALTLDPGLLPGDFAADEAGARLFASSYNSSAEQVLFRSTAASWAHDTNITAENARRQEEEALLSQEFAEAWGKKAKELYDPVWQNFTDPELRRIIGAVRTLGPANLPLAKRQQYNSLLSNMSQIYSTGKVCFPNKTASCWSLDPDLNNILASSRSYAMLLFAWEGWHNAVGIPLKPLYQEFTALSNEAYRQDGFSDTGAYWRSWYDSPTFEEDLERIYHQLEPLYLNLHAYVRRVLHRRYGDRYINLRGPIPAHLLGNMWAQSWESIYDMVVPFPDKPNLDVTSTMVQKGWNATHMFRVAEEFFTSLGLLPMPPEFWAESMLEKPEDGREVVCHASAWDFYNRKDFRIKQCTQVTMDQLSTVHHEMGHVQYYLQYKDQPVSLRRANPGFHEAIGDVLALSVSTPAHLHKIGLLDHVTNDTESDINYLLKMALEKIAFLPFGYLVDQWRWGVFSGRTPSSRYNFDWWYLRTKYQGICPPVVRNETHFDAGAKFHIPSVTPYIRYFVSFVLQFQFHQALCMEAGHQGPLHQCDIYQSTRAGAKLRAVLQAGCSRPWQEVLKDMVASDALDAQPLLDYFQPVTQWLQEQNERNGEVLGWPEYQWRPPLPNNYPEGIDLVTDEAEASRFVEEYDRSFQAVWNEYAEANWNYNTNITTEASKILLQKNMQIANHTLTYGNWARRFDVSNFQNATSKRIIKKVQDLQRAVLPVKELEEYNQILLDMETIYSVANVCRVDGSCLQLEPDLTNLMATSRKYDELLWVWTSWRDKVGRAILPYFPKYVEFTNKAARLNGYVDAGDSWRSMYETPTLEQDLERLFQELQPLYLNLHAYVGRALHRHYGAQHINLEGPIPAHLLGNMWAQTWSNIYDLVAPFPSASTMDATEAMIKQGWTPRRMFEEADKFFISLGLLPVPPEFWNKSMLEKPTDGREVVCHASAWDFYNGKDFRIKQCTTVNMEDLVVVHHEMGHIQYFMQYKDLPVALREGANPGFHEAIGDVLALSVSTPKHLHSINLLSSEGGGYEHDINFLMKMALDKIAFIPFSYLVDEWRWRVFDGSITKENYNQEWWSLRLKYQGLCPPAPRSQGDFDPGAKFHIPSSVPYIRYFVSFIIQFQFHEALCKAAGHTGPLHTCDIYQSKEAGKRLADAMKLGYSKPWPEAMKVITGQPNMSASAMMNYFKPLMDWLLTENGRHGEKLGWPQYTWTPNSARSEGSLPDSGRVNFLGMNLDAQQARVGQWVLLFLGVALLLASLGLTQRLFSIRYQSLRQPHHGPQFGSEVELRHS
Summary of the method: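 Rabbit lung acetone powder extract (1:20 dilution) as enzyme source; spectrophotometric hippuric acid formation from hippuryl-L-histidyl-L-leucine (5 mM final). Final concentrations: 100 mM phosphate buffer pH 8.3, 300 mM NaCl; varied inhibitor concentrations or vehicle. Incubated 30 min at 37 °C. Stopped with 1 N HCl, then ethyl acetate added.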

[2] = test system: Rattus norvegicus; assay: Intravenous effective dose required to inhibit 50% of the AI pressor response in normotensive rats; type: functional
Summary of the method: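 Conscious male Sprague-Dawley rats (220-240 g), aortic and vena caval catheters, four per assay. Various doses given iv in 5% NaHCO3. AI (310 ng/kg iv) pressor responses taken before dosing and at 2-30 min intervals up to 6 h. Maximum-inhibition time point per dose used for the dose-response curve; ED50 interpolated.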

[3] = target: T2, Neprilysin (Rattus norvegicus, UniProt P07861); assay: In vitro inhibition of purified rat kidney Neutral endopeptidase.
T2 sequence (P07861 whole entry): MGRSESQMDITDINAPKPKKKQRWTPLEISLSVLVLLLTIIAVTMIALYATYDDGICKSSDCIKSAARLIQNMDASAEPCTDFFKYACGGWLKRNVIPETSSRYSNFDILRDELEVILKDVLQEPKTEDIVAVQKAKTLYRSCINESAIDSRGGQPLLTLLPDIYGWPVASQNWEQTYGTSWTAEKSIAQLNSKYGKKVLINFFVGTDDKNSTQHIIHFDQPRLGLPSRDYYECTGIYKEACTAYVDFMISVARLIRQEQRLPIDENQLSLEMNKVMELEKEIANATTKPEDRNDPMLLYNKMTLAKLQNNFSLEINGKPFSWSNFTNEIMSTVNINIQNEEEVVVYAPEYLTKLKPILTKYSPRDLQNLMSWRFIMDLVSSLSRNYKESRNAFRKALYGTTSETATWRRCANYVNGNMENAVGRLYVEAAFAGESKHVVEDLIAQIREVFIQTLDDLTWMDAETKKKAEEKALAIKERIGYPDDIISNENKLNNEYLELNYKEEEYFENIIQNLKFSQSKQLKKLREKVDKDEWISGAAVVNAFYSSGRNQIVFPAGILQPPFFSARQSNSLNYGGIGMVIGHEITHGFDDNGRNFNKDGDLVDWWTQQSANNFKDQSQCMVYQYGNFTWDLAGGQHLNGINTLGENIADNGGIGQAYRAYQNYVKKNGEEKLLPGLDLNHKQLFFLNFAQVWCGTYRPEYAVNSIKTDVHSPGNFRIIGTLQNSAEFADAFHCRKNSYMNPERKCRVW
Summary of the method: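 Rat kidney membrane enzyme solubilized (1% deoxycholate, papain/DTT, 37 °C 90 min), purified by gel filtration and phenyl sepharose. Enzyme in 0.05% Triton X-100 with 50 mM Tris-HCl pH 7.5, preincubated 10 min with inhibitor; 0.5 mM dansyl-Gly-Phe-Arg added. Incubated 37 °C, 30 min; stopped with HCl. Dansyl-Gly extracted into ethyl acetate; fluorescence ex 342/em 510 nm, zero-time corrected, versus no-inhibitor.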

| Compound | IC50 [1] [nM] | ED50 [2] [µmol/kg] | IC50 [3] [nM] |
| --- | --- | --- | --- |
| C=CC[C@H]1CCC[C@H](NC(=O)[C@@H](S)Cc2ccccc2)C(=O)N1CC(=O)O | 7 | 0.04 | 64 |
| C[C@@H]1CCC[C@H](NC(=O)[C@@H](S)Cc2ccccc2)C(=O)N1CC(=O)O | 16 | – | 149 |
| O=C(O)CN1C(=O)[C@@H](NC(=O)[C@@H](S)Cc2ccccc2)CCc2ccccc21 | 12 | 0.02 | 6 |
| O=C(O)CN1C(=O)[C@@H](NC(=O)[C@@H](S)Cc2ccccc2)CCC[C@@H]1C1CCCC1 | 17 | – | 1650 |
| CC(C)[C@@H](C(=O)O)N1CCCC[C@H](NC(=O)[C@@H](S)Cc2ccccc2)C1=O | 907 | – | 1000 |
| CC(C)C[C@H]1CCC[C@H](NC(=O)[C@@H](S)Cc2ccccc2)C(=O)N1CC(=O)O | 10 | – | 1660 |
| O=C(N[C@H]1CCC[C@H]2CC[C@@H](C(=O)O)N2C1=O)[C@@H](S)Cc1ccccc1 | 5 | 0.06 | 18 |
| C[C@H]1CCC[C@H](NC(=O)[C@@H](S)Cc2ccccc2)C(=O)N1CC(=O)O | 8 | 0.11 | 49 |
| O=C(O)CN1C(=O)[C@@H](NC(=O)[C@@H](S)Cc2ccccc2)CCC[C@@H]1CCO | 25 | 0.08 | 31 |
| CCC[C@H]1CCC[C@H](NC(=O)[C@@H](S)Cc2ccccc2)C(=O)N1[C@@H](C)C(=O)O | 5 | 0.12 | 17 |
| CCC[C@H]1CCC[C@H](NC(=O)[C@@H](S)Cc2ccccc2)C(=O)N1[C@@H](CC)C(=O)O | 25 | – | 86 |
| O=C(N[C@H]1CCC[C@H]2CCC[C@@H](C(=O)O)N2C1=O)[C@@H](S)Cc1ccccc1 | 11 | 0.12 | 25 |
| CCC[C@H]1CCC[C@H](NC(=O)[C@@H](S)Cc2ccccc2)C(=O)N1CC(=O)O | 11 | 0.06 | 40 |
| O=C(O)CN1CCCC[C@H](NC(=O)[C@@H](S)Cc2ccccc2)C1=O | 22 | 0.84 | 82 |
| C[C@@H](C(=O)O)N1CCCC[C@H](NC(=O)[C@@H](S)Cc2ccccc2)C1=O | 26 | 1.22 | 92 |
| C[C@H](NC(=O)[C@@H](S)Cc1ccccc1)C(=O)N1CCC[C@H]1C(=O)O | – | 0.06 | – |
| CCC[C@@H]1CCC[C@H](NC(=O)[C@@H](S)Cc2ccccc2)C(=O)N1CC(=O)O | 14 | – | 466 |
| O=C(O)CN1C(=O)[C@@H](NC(=O)[C@@H](S)Cc2ccccc2)CCC[C@@H]1CC1CC1 | 23 | – | 140 |
| O=C(N[C@H]1CCCCN([C@@H](Cc2ccccc2)C(=O)O)C1=O)[C@@H](S)Cc1ccccc1 | 479 | – | 32 |
